# Experimental data pooled from the literature.
# Protocols differ between the studies behind these lines.
# TYK2 JH1: Non-receptor tyrosine-protein kinase TYK2, JH1 (TYK2, Homo sapiens, UniProt P29597)
# TAOK1: Serine/threonine-protein kinase TAO1 (TAOK1, Homo sapiens, UniProt Q7L7X3)
# ADORA3: Adenosine receptor A3 (ADORA3, Homo sapiens, UniProt P0DMS8)
# MC3R: Melanocortin receptor 3 (MC3R, Homo sapiens, UniProt P41968)
Compound,target,assay,test system,setting,quantity,result
Cc1cc2c(C(N)=O)c(N)n(-c3c(C)ccc(O)c3C)c2nc1C,"Serine/threonine-protein kinase B-raf (BRAF, Homo sapiens, UniProt P15056)","enzyme activity, inhibitor, ADP detection",,0.3704 µM,inhibition,84%
N#Cc1ccc(NC(=O)Nc2ccccc2)cc1,TYK2 JH1,"cell-free assay, competition with immobilised ligand",,25 µM,remaining binding,99%
C[C@]1(O)CCCN(c2nc(Nc3ccc(S(=O)(=O)N[C@H]4CC[C@H](CN5CCN(c6ccc(C7CCC(=O)NC7=O)cc6F)CC5)CC4)cc3Cl)ncc2C(F)(F)F)C1 (some centres unmarked),TAOK1,"binding, competition with immobilised ligand",,1 µM,remaining binding,91%
Cc1cc(F)cc2c(CCC(=O)N[C@@H]3C(=O)NC[C@H]3O)c(-c3ccc(F)cc3)[nH]c12,"Neuropeptide Y receptor type 1 (NPY1R, Homo sapiens, UniProt P25929)",cell-free assay,,10 µM,inhibition,1%
C#Cc1cc(-c2cc(Nc3nc(N[C@@H](C)c4ccc(F)cn4)ncc3Cl)n[nH]2)ccc1C=O,"Ribosomal protein S6 kinase alpha-2 (RPS6KA2, Homo sapiens, UniProt Q15349)","enzyme activity, inhibitor",,0.2 µM,inhibition,39%
Cc1cc(O)c(-c2ccc([C@@H](C)CN(C)C)cc2)c2c1[nH]c(=O)c1sccc12,"Cyclin-dependent kinase 6 (CDK6, Homo sapiens, UniProt Q00534)","enzyme activity, inhibitor",,0.1 µM,inhibition,1.19%
CCN1/C(=C/C(C)=O)Sc2ccc(F)cc21,ADORA3,"ligand displacement, radioligand",,10 µM,inhibition,12.4%
CC(=O)N[C@H](CCCNC(=N)N)C(=O)N[C@H]1CSSC[C@@H](C(N)=O)NC(=O)[C@H](Cc2c[nH]c3ccccc23)NC(=O)[C@H](CCCNC(=N)N)NC(=O)[C@@H](Cc2ccccc2)NC(=O)[C@H](Cc2c[nH]cn2)NC(=O)[C@H](CCC(=O)O)NC1=O,MC3R,"cAMP, agonist",CHO-K1,,Emax,91%
NC/C(=C\F)COc1cccc(Cn2c(=S)[nH]c(=O)c3[nH]cnc32)c1,ADORA3,"ligand displacement, radioligand",,10 µM,inhibition,< 50%
CCCC[C@H](NC(C)=O)C(=O)N[C@@H](C)C(=O)N[C@@H](Cc1c[nH]cn1)C(=O)N[C@@H](Cc1ccccc1)C(=O)N[C@@H](CCCNC(=N)N)C(=O)N[C@H](Cc1c[nH]c2ccccc12)C(=O)N[C@@H](CC(=O)O)C(=O)N[C@@H](CCCNC(=N)N)C(=O)N[C@@H](Cc1ccccc1)C(=O)N[C@@H](C(=O)N1CCC[C@@H]1C(N)=O)C(C)C,MC3R,"cAMP, agonist",CHO-K1,,Emax,100%
CCCCC(=O)Nc1ccc(-c2ccc3ncn(CCC)c(=O)c3c2)cn1,"Proto-oncogene tyrosine-protein kinase ROS (ROS1, Homo sapiens, UniProt P08922)","binding, competition with immobilised ligand",,0.5 µM,remaining binding,89%
C[C@]1(O)CCCN(c2nc(Nc3ccc(S(=O)(=O)N[C@H]4CC[C@H](CN5CCN(c6ccc(C7CCC(=O)NC7=O)cc6F)CC5)CC4)cc3F)ncc2C(F)(F)F)C1 (some centres unmarked),TAOK1,"binding, competition with immobilised ligand",,1 µM,remaining binding,63%
COc1ccc2oc(-c3ccc4nc(N)oc4c3)c/c(=N\c3ccccc3NC(=O)CCN)c2c1,"Cyclin-dependent kinase 6, with cyclin D3 (CDK6, Homo sapiens, UniProt Q00534)",binding,,1 µM,remaining binding,98%
C1=C/COCc2cc(ccc2OCCN2CCCC2)Nc2nccc(n2)-c2cccc(c2)COC/1,TYK2 JH1,cell-free assay,,0.1 µM,remaining signal,52%
